Results as given in ChEMBL document CHEMBL3769318, “The Rational Design of Selective Benzoxazepin Inhibitors of the α-Isoform of Phosphoinositide 3-Kinase Culminating in the Identification of (S)-2-((2-(1-Isopropyl-1H-1,2,4-triazol-5-yl)-5,6-dihydrobenzo[f]imidazo[1,2-d][1,4]oxazepin-9-yl)oxy)propanamide (GDC-0326)” (J Med Chem, 2016).
Converted amounts (≈) assume the structure as drawn. Blank lines part the entries; values can stand above or below the molecule they belong to.

Assays:
[1] = target: Phosphatidylinositol 4,5-bisphosphate 3-kinase catalytic subunit alpha isoform (Homo sapiens, UniProt P42336); assay: Inhibition of recombinant PI3K alpha (unknown origin) using PIP2 as substrate by fluorescence polarization assay; details: read-out: Ki(app)
[2] = Clearance in Sprague-Dawley rat at 1 mg/kg, iv; type: ADME, organism-based; details: in vivo
KPL4 = assay: Antitumor activity against human KPL4 cells xenografted in po dosed SCID beige mouse assessed as tumor growth inhibition administered daily for 21 days; type: functional, organism-based
In short: (§1)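 KPL-4 breast cancer xenografts grown in scid beige mice; oral dosing once daily for 21 days in MCT vehicle (0.5% methylcellulose/0.2% Tween-80) at 0.78–25 mg/kg, 10 animals per group; tumor volumes fitted and tumor growth inhibition calculated versus vehicle-treated mice.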

[3] = Volume of distribution at steady state in Beagle dog at 1 mg/kg, iv; type: ADME, organism-based, Canis lupus familiaris; details: in vivo, read-out: Vdss
Canis familiaris [4] = assay: Oral bioavailability in Beagle dog at 2 mg/kg; type: ADME, organism-based, Canis lupus familiaris; details: in vivo
In short: (§2)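 Single oral dose at 2 mg/kg in 0.5% methylcellulose with 0.2% Tween 80, given to beagle dogs or male cynomolgus monkeys; the IV reference was 1 mg/kg in 60% PEG400/10% ethanol.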

[5] = Antitumor activity against human MCF7-neo/Her2 cells xenografted in mouse assessed as tumor growth inhibition at 12.5 mg/kg, po qd for 21 days; type: functional; details: 504 h, read-out: TGI
In short: (§3)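 MCF7-neo/HER2 breast cancer xenografts grown in nude mice; daily oral dosing for 21 days in 0.5% methylcellulose/0.2% Tween-80 vehicle at 0.78–25 mg/kg, 10 animals per group; fitted tumor volumes compared against vehicle-treated mice to give tumor growth inhibition.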

Canis familiaris [6] = assay: AUC in Beagle dog at 2 mg/kg, po; type: ADME, organism-based, Canis lupus familiaris; details: in vivo
Mus musculus [7] = assay: Volume of distribution at steady state in NCR nude mouse at 1 mg/kg, iv; details: in vivo
[8] = Antitumor activity against human KPL4 cells xenografted in SCID beige mouse assessed as tumor growth inhibition at 0.78 mg/kg, po qd for 21 days; type: functional; details: 504 h, read-out: TGI; in short: as §1
Mus musculus [9] = assay: Toxicity in SCID beige mouse xenografted with human KPL4 cells assessed as body weight loss upto 12.5 mg/kg, po; type: organism-based; details: in vivo
Cytochrome P450 3A4 = Cytochrome P450 3A4 (Homo sapiens, UniProt P08684); assay: Inhibition of CYP3A4 (unknown origin); type: ADME
[10] = Oral bioavailability in Cynomolgus monkey at 2 mg/kg; type: ADME, organism-based, Macaca fascicularis; details: in vivo; in short: as §2
[11] = Clearance in Cynomolgus monkey at 1 mg/kg, iv; type: ADME, organism-based, Macaca fascicularis; details: in vivo
[12] = Apparent permeability from apical to basolateral side in MDCK cells; type: ADME, cell-based, Canis lupus familiaris; details: dog
Cytochrome P450 2C19 = Cytochrome P450 2C19 (Homo sapiens, UniProt P33261); assay: Inhibition of CYP2C19 (unknown origin); type: ADME
[13] = Cmax in Beagle dog at 2 mg/kg, po; type: ADME, organism-based, Canis lupus familiaris; set-up: dose 2 mg/kg, route oral; details: in vivo; in short: as §2
[14] = Cmax in Sprague-Dawley rat at 5 mg/kg, po; type: ADME, organism-based; set-up: dose 5 mg/kg, route oral; details: in vivo
In short: (§4)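 Male Sprague-Dawley rats dosed PO at 5 mg/kg in 0.5% methylcellulose/0.2% Tween 80 (MCT); the IV reference arm was 1 mg/kg in 60% PEG400/10% ethanol.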

[15] = Cmax in NCR nude mouse at 25 mg/kg, po; type: ADME, organism-based; set-up: dose 25 mg/kg, route oral; details: in vivo
[16] = Plasma protein binding in Cynomolgus monkey at 5 uM after 4 hrs by LC-MS/MS analysis; type: ADME, cell-free, Macaca fascicularis; details: read-out: PPB (converted)
In short: (§5)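 Equilibrium dialysis of pooled plasma (n ≥ 3) spiked with compound at 5 µM total against PBS pH 7.4, 37 °C, 5% CO2, for 4 h; plasma and buffer concentrations measured by LC-MS/MS; percent unbound calculated as buffer/plasma ×100.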

[17] = Plasma protein binding in Beagle dog at 5 uM after 4 hrs by LC-MS/MS analysis; type: ADME, cell-free, Canis lupus familiaris; details: read-out: PPB (converted); in short: as §5
[18] = AUC in Cynomolgus monkey at 2 mg/kg, po; type: ADME, organism-based, Macaca fascicularis; details: in vivo
Cytochrome P450 1A2 = target: T1, Cytochrome P450 1A2 (Homo sapiens, UniProt P05177); assay: Inhibition of CYP1A2 (unknown origin); type: ADME
T1 sequence (P05177 whole entry): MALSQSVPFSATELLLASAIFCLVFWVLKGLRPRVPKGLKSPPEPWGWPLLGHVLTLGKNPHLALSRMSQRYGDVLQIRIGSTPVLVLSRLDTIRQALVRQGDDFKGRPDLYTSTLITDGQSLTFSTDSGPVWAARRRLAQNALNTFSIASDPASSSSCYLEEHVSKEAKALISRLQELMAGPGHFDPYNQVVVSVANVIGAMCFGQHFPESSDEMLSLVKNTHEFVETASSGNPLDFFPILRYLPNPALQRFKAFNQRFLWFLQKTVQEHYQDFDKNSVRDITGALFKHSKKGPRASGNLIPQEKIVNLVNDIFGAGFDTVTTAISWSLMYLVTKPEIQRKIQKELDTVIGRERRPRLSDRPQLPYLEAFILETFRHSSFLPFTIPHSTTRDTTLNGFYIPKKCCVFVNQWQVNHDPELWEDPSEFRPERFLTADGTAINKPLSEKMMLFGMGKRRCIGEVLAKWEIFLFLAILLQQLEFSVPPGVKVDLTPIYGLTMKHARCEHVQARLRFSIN

[19] = Antitumor activity against human KPL4 cells xenografted in SCID beige mouse assessed as tumor growth inhibition at 1.56 mg/kg, po qd for 21 days; type: functional; details: 504 h, read-out: TGI; in short: as §1
[20] = Plasma protein binding in Sprague-Dawley rat at 5 uM after 4 hrs by LC-MS/MS analysis; type: ADME, cell-free; details: read-out: PPB (converted); in short: as §5
[21] = Antiproliferative activity against human MCF7-neo/Her2 cells after 3 days by luminescence plate reader method; type: functional, cell-based; details: 72 h
[22] = Volume of distribution at steady state in Cynomolgus monkey at 1 mg/kg, iv; type: ADME, organism-based, Macaca fascicularis; details: in vivo, read-out: Vdss
[23] = Oral bioavailability in Sprague-Dawley rat at 5 mg/kg; type: ADME, organism-based; details: in vivo; in short: as §4
[24] = AUC in Sprague-Dawley rat at 5 mg/kg, po; type: ADME, organism-based; details: in vivo; in short: as §4
[25] = Plasma protein binding in CD-1 mouse at 5 uM after 4 hrs by LC-MS/MS analysis; type: ADME, cell-free; details: CD-1, mouse, read-out: PPB (converted); in short: as §5
[26] = Antitumor activity against human MCF7-neo/Her2 cells xenografted in mouse assessed as tumor growth inhibition at 0.78 mg/kg, po qd for 21 days; type: functional; details: 504 h, read-out: TGI; in short: as §3
Cytochrome P450 2D6 = Cytochrome P450 2D6 (Homo sapiens, UniProt P10635); assay: Inhibition of CYP2D6 (unknown origin); type: ADME
Mus musculus [27] = assay: Decrease in phosphorylated Akt in mouse xenografted with human MCF7-neo/Her2 cells at 6.25 mg/kg administered as single dose after 1 hr by immunoassay; type: functional
In short: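 Mice bearing MCF7-neo/HER2 tumors given a single oral dose in MCT vehicle; tumors collected 1 h later. Phospho-Akt Ser473 and total Akt measured by Mesoscale Discovery immunoassay and expressed as pAkt/tAkt relative to vehicle; four animals per group; unbound plasma drug measured at the same time.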

Cytochrome P450 2C9 = Cytochrome P450 2C9 (Homo sapiens, UniProt P11712); assay: Inhibition of CYP2C9 (unknown origin); type: ADME
[28] = Clearance in NCR nude mouse at 1 mg/kg, iv; type: ADME, organism-based; details: in vivo
[29] = Antitumor activity against human KPL4 cells xenografted in SCID beige mouse assessed as tumor growth inhibition at 6.25 mg/kg, po qd for 21 days; type: functional; details: 504 h, read-out: TGI; in short: as §1
[30] = target: Phosphatidylinositol 4-phosphate 3-kinase C2 domain-containing subunit beta (Homo sapiens) (UniProt O00750); assay: Inhibition of PI3KC2b (unknown origin) at 1 uM
In short: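 Kinase panel screen of 235 kinases at Invitrogen with compound at 1 µM; read-out was percent inhibition.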

[31] = AUC in NCR nude mouse at 25 mg/kg, po; type: ADME, organism-based; details: in vivo
[32] = Volume of distribution at steady state in Sprague-Dawley rat at 1 mg/kg, iv; type: ADME, organism-based; details: in vivo, read-out: Vdss
[33] = Antitumor activity against human MCF7-neo/Her2 cells xenografted in mouse assessed as tumor growth inhibition at 6.25 mg/kg, po qd for 21 days; type: functional; details: 504 h, read-out: TGI; in short: as §3
Homo sapiens = assay: Antitumor activity against human MCF7-neo/Her2 cells xenografted in po dosed nude mouse assessed as tumor growth inhibition administered daily for 21 days; type: functional, organism-based; in short: as §3
[34] = Antitumor activity against human KPL4 cells xenografted in SCID beige mouse assessed as tumor growth inhibition at 12.5 mg/kg, po qd for 21 days; type: functional; details: 504 h, read-out: TGI; in short: as §1
[35] = Antitumor activity against human MCF7-neo/Her2 cells xenografted in mouse assessed as tumor growth inhibition at 1.56 mg/kg, po qd for 21 days; type: functional; details: 504 h, read-out: TGI; in short: as §3
[36] = Oral bioavailability in NCR nude mouse at 25 mg/kg; type: ADME, organism-based; details: in vivo
[37] = Antiproliferative activity against human PC3 cells after 4 days by luminescence plate reader method; type: functional, cell-based; details: PC-3, 96 h
[38] = Antitumor activity against human MCF7-neo/Her2 cells xenografted in mouse assessed as tumor growth inhibition at 3.25 mg/kg, po qd for 21 days; type: functional; details: 504 h, read-out: TGI; in short: as §3
[39] = Thermodynamic solubility of compound at pH 7.4; type: physicochemical; details: buffer, read-out: Therm_solubility
[40] = Cmax in Cynomolgus monkey at 2 mg/kg, po; type: ADME, organism-based, Macaca fascicularis; set-up: dose 2 mg/kg, route oral; details: in vivo; in short: as §2
[41] = Antitumor activity against human KPL4 cells xenografted in SCID beige mouse assessed as tumor growth inhibition at 3.25 mg/kg, po qd for 21 days; type: functional; details: 504 h, read-out: TGI; in short: as §1
[42] = Cytotoxicity against human KPL4 cells after 4 days by luminescence plate reader method; type: functional, cell-based; details: KPL4, 96 h

Sequence of Phosphatidylinositol 4,5-bisphosphate 3-kinase catalytic subunit alpha isoform (P42336 whole entry, canonical isoform): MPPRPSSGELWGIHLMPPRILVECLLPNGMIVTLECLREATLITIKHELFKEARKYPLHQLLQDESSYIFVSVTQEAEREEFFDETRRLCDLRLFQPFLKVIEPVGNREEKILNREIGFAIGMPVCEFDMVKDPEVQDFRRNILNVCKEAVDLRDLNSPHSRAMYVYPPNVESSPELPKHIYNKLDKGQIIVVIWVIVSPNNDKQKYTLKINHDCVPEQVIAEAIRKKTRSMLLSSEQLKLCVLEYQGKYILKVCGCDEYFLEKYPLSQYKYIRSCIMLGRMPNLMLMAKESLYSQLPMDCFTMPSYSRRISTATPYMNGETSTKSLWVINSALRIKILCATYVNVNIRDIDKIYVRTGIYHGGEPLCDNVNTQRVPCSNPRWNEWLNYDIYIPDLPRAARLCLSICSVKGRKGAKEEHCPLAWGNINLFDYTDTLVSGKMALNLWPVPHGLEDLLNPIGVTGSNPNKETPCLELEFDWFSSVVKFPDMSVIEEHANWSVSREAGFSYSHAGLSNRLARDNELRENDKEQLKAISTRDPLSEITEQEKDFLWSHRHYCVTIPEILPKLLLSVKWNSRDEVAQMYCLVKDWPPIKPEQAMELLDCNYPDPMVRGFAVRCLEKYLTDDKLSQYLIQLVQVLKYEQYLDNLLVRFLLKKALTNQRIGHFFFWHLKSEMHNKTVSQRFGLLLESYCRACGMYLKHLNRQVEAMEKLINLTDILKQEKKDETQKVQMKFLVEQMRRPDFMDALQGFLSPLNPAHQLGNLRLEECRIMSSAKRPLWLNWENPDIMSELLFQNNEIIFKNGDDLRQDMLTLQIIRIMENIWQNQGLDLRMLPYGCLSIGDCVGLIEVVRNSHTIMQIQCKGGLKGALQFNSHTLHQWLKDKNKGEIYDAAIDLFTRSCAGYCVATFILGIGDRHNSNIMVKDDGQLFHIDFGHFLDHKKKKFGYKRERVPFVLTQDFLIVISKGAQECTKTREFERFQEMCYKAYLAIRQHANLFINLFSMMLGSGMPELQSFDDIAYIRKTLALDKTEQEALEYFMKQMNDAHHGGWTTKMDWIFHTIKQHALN
Sequence of Cytochrome P450 2D6 (P10635 whole entry): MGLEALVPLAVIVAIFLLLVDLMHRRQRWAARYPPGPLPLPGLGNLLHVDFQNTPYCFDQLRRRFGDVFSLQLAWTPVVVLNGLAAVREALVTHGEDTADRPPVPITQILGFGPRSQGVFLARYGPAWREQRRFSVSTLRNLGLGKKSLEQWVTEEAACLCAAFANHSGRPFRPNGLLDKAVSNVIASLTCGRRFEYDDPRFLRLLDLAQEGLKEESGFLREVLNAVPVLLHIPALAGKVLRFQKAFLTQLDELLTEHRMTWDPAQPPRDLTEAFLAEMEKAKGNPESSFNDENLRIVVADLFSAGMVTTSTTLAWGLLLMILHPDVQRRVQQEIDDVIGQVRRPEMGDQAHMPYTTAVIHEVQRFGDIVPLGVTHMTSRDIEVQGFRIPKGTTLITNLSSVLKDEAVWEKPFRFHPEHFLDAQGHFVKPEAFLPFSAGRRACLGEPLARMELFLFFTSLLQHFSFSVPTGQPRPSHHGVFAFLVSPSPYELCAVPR
Sequence of Cytochrome P450 3A4 (P08684 whole entry): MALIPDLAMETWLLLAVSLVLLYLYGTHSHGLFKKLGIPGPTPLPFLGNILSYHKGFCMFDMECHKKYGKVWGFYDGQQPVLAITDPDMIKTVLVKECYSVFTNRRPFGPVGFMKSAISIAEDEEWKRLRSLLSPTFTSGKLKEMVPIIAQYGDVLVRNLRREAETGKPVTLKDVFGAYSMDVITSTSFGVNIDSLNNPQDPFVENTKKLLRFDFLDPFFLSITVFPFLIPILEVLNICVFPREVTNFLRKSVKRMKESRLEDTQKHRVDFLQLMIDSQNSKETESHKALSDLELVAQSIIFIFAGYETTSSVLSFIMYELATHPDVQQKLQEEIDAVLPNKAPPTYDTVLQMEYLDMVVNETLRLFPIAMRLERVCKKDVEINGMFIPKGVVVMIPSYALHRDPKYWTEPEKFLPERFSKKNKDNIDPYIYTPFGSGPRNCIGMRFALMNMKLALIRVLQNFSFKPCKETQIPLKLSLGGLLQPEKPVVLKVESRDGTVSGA
Sequence of Cytochrome P450 2C9 (P11712 whole entry): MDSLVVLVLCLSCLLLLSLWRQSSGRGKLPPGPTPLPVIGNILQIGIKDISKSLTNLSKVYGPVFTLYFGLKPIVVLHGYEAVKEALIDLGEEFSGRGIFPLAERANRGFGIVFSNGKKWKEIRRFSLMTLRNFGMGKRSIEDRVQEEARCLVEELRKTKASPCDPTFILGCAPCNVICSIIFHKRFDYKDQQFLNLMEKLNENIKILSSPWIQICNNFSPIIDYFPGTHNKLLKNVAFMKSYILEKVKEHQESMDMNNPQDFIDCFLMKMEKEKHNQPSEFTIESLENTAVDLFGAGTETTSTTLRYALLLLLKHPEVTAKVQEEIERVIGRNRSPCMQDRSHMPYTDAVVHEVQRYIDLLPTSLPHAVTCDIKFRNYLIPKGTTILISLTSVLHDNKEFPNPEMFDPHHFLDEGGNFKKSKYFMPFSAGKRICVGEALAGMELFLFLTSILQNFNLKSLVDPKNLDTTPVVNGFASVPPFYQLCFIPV
Sequence of Phosphatidylinositol 4-phosphate 3-kinase C2 domain-containing subunit beta (Homo sapiens) (O00750 whole entry, the tested form may be a part): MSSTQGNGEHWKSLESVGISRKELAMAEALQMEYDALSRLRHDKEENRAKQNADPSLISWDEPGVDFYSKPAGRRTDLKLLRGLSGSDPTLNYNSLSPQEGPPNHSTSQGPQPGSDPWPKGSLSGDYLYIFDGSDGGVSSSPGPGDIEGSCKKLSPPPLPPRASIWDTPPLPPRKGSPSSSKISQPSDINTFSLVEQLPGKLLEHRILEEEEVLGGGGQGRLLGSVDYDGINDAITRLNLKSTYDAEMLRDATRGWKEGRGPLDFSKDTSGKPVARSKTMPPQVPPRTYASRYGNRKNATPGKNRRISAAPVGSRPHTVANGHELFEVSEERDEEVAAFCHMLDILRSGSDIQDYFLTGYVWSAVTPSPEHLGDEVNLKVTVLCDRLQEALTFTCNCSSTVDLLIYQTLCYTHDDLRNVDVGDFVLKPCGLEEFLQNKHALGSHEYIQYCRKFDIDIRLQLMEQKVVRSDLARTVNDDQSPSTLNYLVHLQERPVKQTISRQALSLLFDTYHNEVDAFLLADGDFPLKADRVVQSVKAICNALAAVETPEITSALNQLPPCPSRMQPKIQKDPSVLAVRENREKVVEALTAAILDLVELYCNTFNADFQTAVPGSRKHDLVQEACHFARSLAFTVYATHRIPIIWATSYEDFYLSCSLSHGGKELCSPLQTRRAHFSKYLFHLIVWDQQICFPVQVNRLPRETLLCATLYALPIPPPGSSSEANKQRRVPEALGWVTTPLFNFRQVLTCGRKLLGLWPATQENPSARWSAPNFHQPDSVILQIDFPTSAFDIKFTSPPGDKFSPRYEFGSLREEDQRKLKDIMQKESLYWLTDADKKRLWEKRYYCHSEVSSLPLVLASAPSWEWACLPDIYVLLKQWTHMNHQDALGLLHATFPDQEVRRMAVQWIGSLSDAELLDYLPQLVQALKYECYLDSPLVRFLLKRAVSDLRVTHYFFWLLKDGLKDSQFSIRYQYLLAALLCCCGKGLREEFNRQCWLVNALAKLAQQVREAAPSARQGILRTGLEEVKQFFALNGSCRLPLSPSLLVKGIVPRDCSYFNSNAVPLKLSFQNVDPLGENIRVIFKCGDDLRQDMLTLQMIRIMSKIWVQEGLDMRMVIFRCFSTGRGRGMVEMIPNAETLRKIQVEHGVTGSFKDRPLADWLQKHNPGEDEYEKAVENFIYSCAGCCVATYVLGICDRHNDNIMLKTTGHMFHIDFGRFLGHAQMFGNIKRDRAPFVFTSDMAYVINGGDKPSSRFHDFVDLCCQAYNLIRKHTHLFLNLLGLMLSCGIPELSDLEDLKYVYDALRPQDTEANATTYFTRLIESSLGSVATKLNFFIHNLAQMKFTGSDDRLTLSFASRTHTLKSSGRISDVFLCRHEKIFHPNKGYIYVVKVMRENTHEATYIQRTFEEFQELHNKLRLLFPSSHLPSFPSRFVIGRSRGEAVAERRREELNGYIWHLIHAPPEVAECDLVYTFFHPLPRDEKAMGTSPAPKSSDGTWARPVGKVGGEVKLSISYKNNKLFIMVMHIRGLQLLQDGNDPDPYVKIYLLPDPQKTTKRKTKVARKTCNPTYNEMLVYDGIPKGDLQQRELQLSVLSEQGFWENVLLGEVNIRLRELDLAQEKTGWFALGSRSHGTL
Sequence of Cytochrome P450 2C19 (P33261 whole entry): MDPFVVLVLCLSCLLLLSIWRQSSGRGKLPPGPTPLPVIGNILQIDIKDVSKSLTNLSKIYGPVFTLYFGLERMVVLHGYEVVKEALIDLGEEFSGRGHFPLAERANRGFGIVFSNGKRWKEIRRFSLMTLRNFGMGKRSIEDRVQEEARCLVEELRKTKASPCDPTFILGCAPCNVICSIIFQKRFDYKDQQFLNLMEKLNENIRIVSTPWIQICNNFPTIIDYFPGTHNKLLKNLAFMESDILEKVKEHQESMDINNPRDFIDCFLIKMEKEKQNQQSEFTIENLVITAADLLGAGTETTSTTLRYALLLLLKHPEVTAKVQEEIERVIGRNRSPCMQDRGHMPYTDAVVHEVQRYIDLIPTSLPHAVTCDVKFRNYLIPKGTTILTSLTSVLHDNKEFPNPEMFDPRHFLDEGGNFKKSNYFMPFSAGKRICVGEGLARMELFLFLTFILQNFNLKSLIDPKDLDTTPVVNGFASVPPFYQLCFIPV

Ki [1]: 1.3 nM
clearance [2]: 125 mL/min/kg
SMILES: CC(C)n1ncnc1-c1cn2c(n1)-c1cnc(N3CCCC3)cc1OCC2

Vd [3]: 2.5 L/kg
F (Canis familiaris [4]): 100%
AUC (Canis familiaris [6]): 2.4 µM·h
Vdss (Mus musculus [7]): 0.6 L/kg
IC50 (Cytochrome P450 3A4): > 10 µM
bioavailability [10]: 72%
clearance [11]: 13 mL/min/kg
Papp A→B [12]: 13 ×10⁻⁶ cm/s
IC50 (Cytochrome P450 2C19): > 10 µM
Cmax [13]: 2100 nM
Cmax [14]: 5.4 µM
Cmax [15]: 31 µM
fraction unbound at 4 h, 5 µM [16]: 0.61
fraction unbound at 4 h, 5 µM [17]: 0.62
AUC [18]: 4.8 µM·h
IC50 (Cytochrome P450 1A2): > 10 µM
fraction unbound at 4 h, 5 µM [20]: 0.37
Vd [22]: 1.5 L/kg
bioavailability [23]: 120%
AUC [24]: 25.4 µM·h
fraction unbound at 4 h, 5 µM [25]: 0.6
IC50 (Cytochrome P450 2D6): > 10 µM
IC50 (Cytochrome P450 2C9): > 10 µM
clearance [28]: 8 mL/min/kg
inhibition [30]: 61%
AUC [31]: 74 µM·h
clearance [2]: 10 mL/min/kg
Vd [32]: 1.5 L/kg
bioavailability [36]: 55%
solubility thermodynamic [39]: 82 µg/mL (≈ 214 µM)
Cmax [40]: 1500 nM
SMILES: CC(C)n1ncnc1-c1cn2c(n1)-c1ccc(O[C@@H](C)C(N)=O)cc1OCC2
Activity (KPL4): Dose-dependent effect
inhibition in vivo at 12.5 mg/kg [5]: 110%
inhibition in vivo at 0.78 mg/kg [8]: 73%
Activity (Mus musculus [9]): < 10%
inhibition in vivo at 1.56 mg/kg [19]: 97%
EC50 [21]: 100 nM
inhibition in vivo at 0.78 mg/kg [26]: 73%
inhibition in vivo at 6.25 mg/kg (Mus musculus [27]): 78%
inhibition in vivo at 6.25 mg/kg [29]: 122%
inhibition in vivo at 6.25 mg/kg [33]: 101%
Activity (Homo sapiens): Dose-dependent effect
inhibition in vivo at 12.5 mg/kg [34]: 121%
inhibition in vivo at 1.56 mg/kg [35]: 79%
EC50 [37]: 2200 nM
inhibition in vivo at 3.25 mg/kg [38]: 83%
inhibition in vivo at 3.25 mg/kg [41]: 97%
EC50 [42]: 60 nM
